Laboratory results: ChEMBL document CHEMBL3792346, “Thiazolino 2-Pyridone Amide Inhibitors of Chlamydia trachomatis Infectivity” (J Med Chem, 2016)

Assays:
[1] = Cytotoxicity against human HeLa cells assessed as cell viability at 10 uM after 48 hrs by resazurin assay relative to control; format: cell-based; details: read-out: Activity
Outline: (§1)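 Uninfected HeLa seeded in RPMI, next day switched to colorless DMEM with 10% FBS, 2 mM glutamine; compounds added in triplicate, 48 h at 37 °C; resazurin added, 3 h at 37 °C dark; fluorescence ex 535/em 595 nm; cell-free wells with compound check direct resazurin reduction; mean of three experiments in triplicate, SD over nine replicates.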

Chlamydia trachomatis [2] = assay: Antimicrobial activity against Chlamydia trachomatis serovar LGV-L2 infected in human HeLa cells assessed as concentration require to reduce relative inclusion forming units by 95% after 48 hrs; format: functional
Outline: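 HeLa cells infected with LGV-L2 at MOI 0.1-0.5; compounds added at 1 hpi, tested at 2.5 µM then 5 or 10 µM or 1, 0.5, 0.25, 0.1 µM; after ~48 h, osmotic lysis, SPG restored, 10-fold dilutions reinfect fresh HeLa; IFUs counted by automated imaging versus DMSO; Reinfect95 = lowest concentration consistently giving 95% IFU reduction; ≥2 experiments in triplicate.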

[3] = Cytotoxicity against human HeLa cells assessed as cell viability at 25 uM after 48 hrs by resazurin assay relative to control; format: cell-based; details: read-out: Activity; outline: as §1
Chlamydia trachomatis [4] = assay: Antimicrobial activity against Chlamydia trachomatis serovar LGV-L2 infected in human HeLa cells assessed as decrease in relative inclusion forming units measured 44 to 48 hrs post infection by DAPI staining-based assay; format: functional, organism-based
Outline: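 HeLa229 cells infected with serovar LGV-L2 at MOI 0.3; compounds in DMSO added at 1 hpi as 8-step halving dilutions from 2 to 0.0156 µM; after 44-48 h, osmotic lysis with cold water, SPG restored, lysate 10-fold serially diluted onto fresh HeLa; after 44-48 h, methanol-fixed, anti-Chlamydia/FITC stained, IFUs counted by automated scanner relative to DMSO; EC50 by nonlinear regression, ≥3 independent experiments.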

Chlamydia trachomatis [5] = assay: Antimicrobial activity against Chlamydia trachomatis serovar D infected in human HeLa cells assessed as decrease in relative inclusion forming units measured 44 to 48 hrs post infection by DAPI staining-based assay; format: functional, organism-based

EC50 (Chlamydia trachomatis [4]) [nM] | EC50 (Chlamydia trachomatis [5]) [nM] | Compound | viability at 48 h, 10 µM [1] [%] | Activity (Chlamydia trachomatis [2]) [µM] | viability at 48 h, 25 µM [3] [%]
 |  | CNC(=O)c1cccc(NC(=O)C2CSc3c(C4CC4)c(Cc4cccc5ccccc45)cc(=O)n32)c1 (stereo not drawn) | 93 | 10 | 
 |  | O=C(Nc1ccccc1)C1CSc2c(C3CC3)c(Cc3ccccc3)cc(=O)n21 (stereo not drawn) | 96 | 2.5 | 
 |  | O=C(Nc1nccs1)C1CSc2c(C3CC3)c(Cc3cccc4ccccc34)cc(=O)n21 (stereo not drawn) | 96 | 5 | 
 |  | CON(C)C(=O)C1CSc2c(C3CC3)c(Cc3cccc4ccccc34)cc(=O)n21 (stereo not drawn) | 88 | >10 | 
 |  | O=C(C1CSc2c(C3CC3)c(Cc3cccc4ccccc34)cc(=O)n21)N1CCOCC1 (stereo not drawn) | 90 | >10 | 
 |  | Cc1cccc(Cc2cc(=O)n3c(c2C2CC2)SCC3C(=O)Nc2ccccc2)c1 (stereo not drawn) | 87 | 2.5 | 
102 |  | Cc1cccc(NC(=O)C2CSc3c(C4CC4)c(Cc4cccc5ccccc45)cc(=O)n32)c1 (stereo not drawn) | 99 | 1 | 100
 |  | CCc1cccc(NC(=O)C2CSc3c(C4CC4)c(Cc4cccc5ccccc45)cc(=O)n32)c1 (stereo not drawn) | 100 | 2.5 | 
 |  | COc1cccc(NC(=O)C2CSc3c(C4CC4)c(Cc4cccc5ccccc45)cc(=O)n32)c1 (stereo not drawn) | 98 | 2.5 | 
266 | 270 | Cc1ccc(NC(=O)C2CSc3c(C4CC4)c(Cc4ccc(Cl)cc4)c(N)c(=O)n32)cc1 (stereo not drawn) | 101 | 2.5 | 102
 |  | O=C(Nc1ccc(Cl)cc1)C1CSc2c(C3CC3)c(Cc3cccc4ccccc34)cc(=O)n21 (stereo not drawn) | 94 | 2.5 | 
 |  | O=C(C1CSc2c(C3CC3)c(Cc3cccc4ccccc34)cc(=O)n21)N1CCCCC1 (stereo not drawn) | 86 | >10 | 
 |  | NS(=O)(=O)c1ccc(NC(=O)C2CSc3c(C4CC4)c(Cc4cccc5ccccc45)cc(=O)n32)cc1 (stereo not drawn) | 95 | 10 | 
 |  | O=C(Nc1ccccc1F)C1CSc2c(C3CC3)c(Cc3cccc4ccccc34)cc(=O)n21 (stereo not drawn) | 96 | 2.5 | 
 |  | Cc1ccc(NC(=O)C2CSc3c(C4CC4)c(Cc4cccc(C)c4C)cc(=O)n32)cc1 (stereo not drawn) | 95 | 1 | 
 |  | O=C(O)c1c(Cc2cccc3ccccc23)c(C2CC2)c2n(c1=O)C(C(=O)Nc1ccccc1)CS2 (stereo not drawn) | 103 | > 10 | 
 |  | CN1CCN(C(=O)C2CSc3c(C4CC4)c(Cc4cccc5ccccc45)cc(=O)n32)CC1 (stereo not drawn) | 96 | >10 | 
 |  | Cc1cccc(Cc2cc(=O)n3c(c2C2CC2)SCC3C(=O)Nc2ccccc2)c1C (stereo not drawn) | 91 | 2.5 | 
 |  | NC(=O)c1ccc(NC(=O)C2CSc3c(C4CC4)c(Cc4cccc5ccccc45)cc(=O)n32)cc1 (stereo not drawn) | 98 | 2.5 | 
 |  | O=C(Nc1ccncn1)C1CSc2c(C3CC3)c(Cc3cccc4ccccc34)cc(=O)n21 (stereo not drawn) | 92 | 2.5 | 
 |  | O=C(Nc1cccc(C(F)(F)F)c1)C1CSc2c(C3CC3)c(Cc3cccc4ccccc34)cc(=O)n21 (stereo not drawn) | 95 | 2.5 | 
 |  | O=C(NCc1ccccc1)C1CSc2c(C3CC3)c(Cc3cccc4ccccc34)cc(=O)n21 (stereo not drawn) | 93 | 2.5 | 
 |  | CN(C(=O)C1CSc2c(C3CC3)c(Cc3cccc4ccccc34)cc(=O)n21)c1ccccc1 (stereo not drawn) | 96 | 5 | 
 |  | O=C(Nc1cccc(F)c1)C1CSc2c(C3CC3)c(Cc3cccc4ccccc34)cc(=O)n21 (stereo not drawn) | 96 | 2.5 | 

EC50 (Chlamydia trachomatis [4]) [nM] | EC50 (Chlamydia trachomatis [5]) [nM] | Compound | viability at 48 h, 10 µM [1] [%] | Activity (Chlamydia trachomatis [2]) [µM] | viability at 48 h, 25 µM [3] [%]
 |  | O=C(Nc1ccccc1)[C@@H]1CSc2c(C3CC3)c(Cc3cccc4ccccc34)cc(=O)n21 | 100 | 2.5 | 
281 | 274 | Cc1ccc(NC(=O)C2CSc3c(C4CC4)c(Cc4cccc(C)c4C)c(N)c(=O)n32)cc1 (stereo not drawn) | 101 | 1 | 102
 |  | O=C(Nc1cccnc1)C1CSc2c(C3CC3)c(Cc3cccc4ccccc34)cc(=O)n21 (stereo not drawn) | 77 | 10 | 
 |  | O=C(Nc1cccc(Cl)c1)C1CSc2c(C3CC3)c(Cc3cccc4ccccc34)cc(=O)n21 (stereo not drawn) | 100 | 2.5 | 
 |  | O=C(Nc1ccccc1)C1CSc2c(C3CC3)c(Cc3cccc(Cl)c3Cl)cc(=O)n21 (stereo not drawn) | 85 | 2.5 | 
 |  | CNC(=O)C1CSc2c(C3CC3)c(Cc3cccc4ccccc34)cc(=O)n21 (stereo not drawn) | 93 | 10 | 
 |  | O=C(Nc1ccccc1)C1CSc2c(C3CC3)c(Cc3cccc4ncccc34)cc(=O)n21 (stereo not drawn) | 91 | 10 | 
 |  | Cc1ccc(NC(=O)C2CSc3c(C4CC4)c(Cc4cccc5ccccc45)cc(=O)n32)cc1 (stereo not drawn) | 97 | 2.5 | 
 |  | O=C(Nc1ccncc1)C1CSc2c(C3CC3)c(Cc3cccc4ccccc34)cc(=O)n21 (stereo not drawn) | 69 | 5 | 
 |  | O=C(Nc1ccc(F)cc1)C1CSc2c(C3CC3)c(Cc3cccc4ccccc34)cc(=O)n21 (stereo not drawn) | 98 | 2.5 | 
 |  | O=C(Nc1ccccc1)[C@H]1CSc2c(C3CC3)c(Cc3cccc4ccccc34)cc(=O)n21 | 100 | 2.5 | 
 |  | O=C(NC1CCCCC1)C1CSc2c(C3CC3)c(Cc3cccc4ccccc34)cc(=O)n21 (stereo not drawn) | 88 | 10 | 
 |  | COc1ccc(Cc2cc(=O)n3c(c2C2CC2)SCC3C(=O)Nc2ccccc2)cc1 (stereo not drawn) | 103 | 2.5 | 
 |  | O=C(Nc1ccccn1)C1CSc2c(C3CC3)c(Cc3cccc4ccccc34)cc(=O)n21 (stereo not drawn) | 90 | 10 | 
 |  | Cc1ccc(Cc2cc(=O)n3c(c2C2CC2)SCC3C(=O)Nc2ccccc2)cc1C (stereo not drawn) | 91 | 2.5 | 
 |  | NC(=O)c1ccc(NC(=O)C2CSc3c(C4CC4)c(Cc4cccc5ccccc45)c(N)c(=O)n32)cc1 (stereo not drawn) | 103 | >10 | 
 |  | O=C(Nc1ccccc1)[C@@H]1CSc2c(C3CC3)c(Cc3cccc4ccccc34)c(CN3CCOCC3)c(=O)n21 | 99 | 5 | 
 |  | Cc1ccc(NC(=O)C2CSc3c(C4CC4)c(Cc4ccc(Cl)cc4)cc(=O)n32)cc1 (stereo not drawn) | 89 | 1 | 
 |  | O=C(Nc1ccccc1)C1CSc2c(C3CC3)c(Cc3ccc(Cl)cc3)cc(=O)n21 (stereo not drawn) | 94 | 2.5 | 
 |  | Nc1c(Cc2cccc3ccccc23)c(C2CC2)c2n(c1=O)C(C(=O)Nc1ccncn1)CS2 (stereo not drawn) | 99 | 2.5 | 88
 |  | O=C(Nc1ccccc1)C1CSc2c(C3CC3)c(Cc3cccc4ccccc34)cc(=O)n21 (racemic) | 100 | 2.5 | 
 |  | Cc1cc(=O)n2c(c1C1CC1)SCC2C(=O)Nc1ccccc1 (stereo not drawn) | 99 | 10 | 
 |  | COc1ccc(NC(=O)C2CSc3c(C4CC4)c(Cc4cccc5ccccc45)cc(=O)n32)cc1 (stereo not drawn) | 100 | 2.5 | 
